According to ChEMBL document CHEMBL4689842, “EUbOPEN Chemogenomics Library wave 1” (2021):
Several values for one entry are separate records, joined by “and”; a condition that tells them apart may be missing. Equal entries are not always repeated.

Test system: U2OS
Assay: Multiplex assay against U2OS
Type: toxicity, cell-based
Conditions: human
Procedure, shortened: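 Per cents of healthy-nucleus cells form the tubulin, mitochondrial-mass and membrane-permeability phenotype values. Live cells were stained at seeding with Hoechst33342, BioTracker Green Microtubule Cytoskeleton Dye, MitoTracker Red and Annexin V Alexa Fluor 680. After compound addition they were imaged on a CQ1 microscope at 37°C and 5% CO2, and CellPathfinder machine-learning gating split them into Hoechst high-intensity objects or normal cells, normal cells into healthy, pyknosed or fragmented nuclei, and pyknosed cells into mitotic or apoptotic.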

[1] = 12 h, 1 µM, compound concentration 1 uM, replicate 1
[2] = 12 h, 1 µM, compound concentration 1 uM, replicate 2
[3] = 12 h, 10 µM, compound concentration 10 uM, replicate 1
[4] = 12 h, 10 µM, compound concentration 10 uM, replicate 2
[5] = 24 h, 1 µM, compound concentration 1 uM, replicate 1
[6] = 24 h, 1 µM, compound concentration 1 uM, replicate 2
[7] = 24 h, 10 µM, compound concentration 10 uM, replicate 1
[8] = 24 h, 10 µM, compound concentration 10 uM, replicate 2
[9] = 48 h, 1 µM, compound concentration 1 uM, replicate 1
[10] = 48 h, 1 µM, compound concentration 1 uM, replicate 2
[11] = 48 h, 10 µM, compound concentration 10 uM, replicate 1
[12] = 48 h, 10 µM, compound concentration 10 uM, replicate 2

## CNC(=O)c1ccc(Nc2ncc(C(F)(F)F)c(NCc3nccnc3N(C)S(C)(=O)=O)n2)cc1 [DEFACTINIB]
[1]
  Population Apoptotic (%): 22% and 66%
  Population Healthy Nuclei (%): 90% and 65%
  Population Hoechst High Intensity Objects (%): 4% and 6%
  Population Membrane Permeable-Phenotype (%): 13% and 37%
  Population Mitochondria Different-Phenotype (%): 27% and 15%
  Population Mitotic Cells (%): 77% and 33%
  Population Normal (%): 95% and 93%
  Population Pyknosed Nuclei (%): 4% and 12%
  Population Tubulin-Different-Phenotype (%): 21% and 36%
  Total Cell Count: 194 and 96
[2]
  Population Apoptotic (%): 25% and 42%
  Population Fragmented Nuclei (%): 6% and 9%
  Population Healthy Nuclei (%): 89% and 77%
  Population Hoechst High Intensity Objects (%): 13% and 9%
  Population Mitochondria Different-Phenotype (%): 28% and 16%
  Population Mitotic Cells (%): 75% and 57%
  Population Normal (%): 86% and 90%
  Population Pyknosed Nuclei (%): 13%
  Population Tubulin-Different-Phenotype (%): 24%
  Total Cell Count: 107 and 86
[3]
  Population Apoptotic (%): 64% and 37%
  Population Fragmented Nuclei (%): 14% and 7%
  Population Healthy Nuclei (%): 65% and 83%
  Population Hoechst High Intensity Objects (%): 8% and 3%
  Population Mitochondria Different-Phenotype (%): 13% and 25%
  Population Mitotic Cells (%): 35% and 62%
  Population Normal (%): 91% and 96%
  Population Pyknosed Nuclei (%): 20% and 8%
  Population Tubulin-Different-Phenotype (%): 32% and 24%
  Total Cell Count: 148 and 188
[4]
  Population Apoptotic (%): 33% and 28%
  Population Healthy Nuclei (%): 44% and 80%
  Population Hoechst High Intensity Objects (%): 30% and 18%
  Population Membrane Permeable-Phenotype (%): 26%
  Population Mitotic Cells (%): 66% and 71%
  Population Normal (%): 69% and 81%
  Population Pyknosed Nuclei (%): 10%
  Population Tubulin-Different-Phenotype (%): 23% and 30%
  Total Cell Count: 166 and 106
[5]
  Population Apoptotic (%): 46% and 76%
  Population Healthy Nuclei (%): 88% and 62%
  Population Hoechst High Intensity Objects (%): 0% and 10%
  Population Mitochondria Different-Phenotype (%): 29% and 32%
  Population Mitotic Cells (%): 53% and 24%
  Population Normal (%): 99% and 89%
  Population Pyknosed Nuclei (%): 5% and 15%
  Population Tubulin-Different-Phenotype (%): 30% and 46%
  Total Cell Count: 259
[6]
  Population Fragmented Nuclei (%): 7% and 20%
  Population Healthy Nuclei (%): 90% and 57%
  Population Hoechst High Intensity Objects (%): 9% and 7%
  Population Mitochondria Different-Phenotype (%): 37% and 31%
  Population Mitotic Cells (%): 100% and 34%
  Population Normal (%): 90% and 92%
  Population Tubulin-Different-Phenotype (%): 29% and 36%
  Total Cell Count: 129 and 90
[7]
  Population Apoptotic (%): 68% and 42%
  Population Healthy Nuclei (%): 51% and 88%
  Population Mitochondria Different-Phenotype (%): 28% and 32%
  Population Mitotic Cells (%): 31% and 57%
  Population Normal (%): 89% and 97%
  Population Tubulin-Different-Phenotype (%): 40% and 26%
  Total Cell Count: 139 and 241
[8]
  Population Apoptotic (%): 40% and 20%
  Population Hoechst High Intensity Objects (%): 27% and 11%
  Population Membrane Permeable-Phenotype (%): 25% and 17%
  Population Mitochondria Different-Phenotype (%): 37% and 38%
  Population Mitotic Cells (%): 59% and 80%
  Population Normal (%): 72% and 88%
  Population Tubulin-Different-Phenotype (%): 34% and 28%
  Total Cell Count: 163 and 126

## Cc1cccc(CN2CCN(C(c3ccccc3)c3ccc(Cl)cc3)CC2)c1.Cl.Cl (stereo not drawn)
[1]
  Population Apoptotic (%): 27%
  Population Fragmented Nuclei (%): 4%
  Population Healthy Nuclei (%): 87%
  Population Hoechst High Intensity Objects (%): 6%
  Population Membrane Permeable-Phenotype (%): 3%
  Population Mitochondria Different-Phenotype (%): 6%
  Population Mitotic Cells (%): 72%
  Population Normal (%): 93%
  Population Pyknosed Nuclei (%): 7%
  Population Tubulin-Different-Phenotype (%): 3%
  Total Cell Count: 182
[2]
  Population Apoptotic (%): 0%
  Population Fragmented Nuclei (%): 16%
  Population Healthy Nuclei (%): 79%
  Population Hoechst High Intensity Objects (%): 8%
  Population Membrane Permeable-Phenotype (%): 4%
  Population Mitochondria Different-Phenotype (%): 26%
  Population Mitotic Cells (%): 100%
  Population Normal (%): 91%
  Population Pyknosed Nuclei (%): 3%
  Population Tubulin-Different-Phenotype (%): 23%
  Total Cell Count: 48
[3]
  Population Apoptotic (%): 54%
  Population Fragmented Nuclei (%): 6%
  Population Healthy Nuclei (%): 76%
  Population Hoechst High Intensity Objects (%): 5%
  Population Membrane Permeable-Phenotype (%): 4%
  Population Mitochondria Different-Phenotype (%): 73%
  Population Mitotic Cells (%): 45%
  Population Normal (%): 94%
  Population Pyknosed Nuclei (%): 16%
  Population Tubulin-Different-Phenotype (%): 78%
  Total Cell Count: 149
[4]
  Population Apoptotic (%): 50%
  Population Fragmented Nuclei (%): 14%
  Population Healthy Nuclei (%): 72%
  Population Hoechst High Intensity Objects (%): 6%
  Population Membrane Permeable-Phenotype (%): 6%
  Population Mitochondria Different-Phenotype (%): 61%
  Population Mitotic Cells (%): 50%
  Population Normal (%): 93%
  Population Pyknosed Nuclei (%): 13%
  Population Tubulin-Different-Phenotype (%): 47%
  Total Cell Count: 58
[5]
  Population Apoptotic (%): 45%
  Population Fragmented Nuclei (%): 7%
  Population Healthy Nuclei (%): 86%
  Population Hoechst High Intensity Objects (%): 5%
  Population Membrane Permeable-Phenotype (%): 2%
  Population Mitochondria Different-Phenotype (%): 8%
  Population Mitotic Cells (%): 54%
  Population Normal (%): 94%
  Population Pyknosed Nuclei (%): 6%
  Population Tubulin-Different-Phenotype (%): 2%
  Total Cell Count: 176
[6]
  Population Apoptotic (%): 80%
  Population Fragmented Nuclei (%): 18%
  Population Healthy Nuclei (%): 73%
  Population Hoechst High Intensity Objects (%): 10%
  Population Membrane Permeable-Phenotype (%): 11%
  Population Mitochondria Different-Phenotype (%): 13%
  Population Mitotic Cells (%): 20%
  Population Normal (%): 89%
  Population Pyknosed Nuclei (%): 8%
  Population Tubulin-Different-Phenotype (%): 22%
  Total Cell Count: 47
[7]
  Population Apoptotic (%): 42%
  Population Fragmented Nuclei (%): 6%
  Population Healthy Nuclei (%): 74%
  Population Hoechst High Intensity Objects (%): 7%
  Population Membrane Permeable-Phenotype (%): 2%
  Population Mitochondria Different-Phenotype (%): 65%
  Population Mitotic Cells (%): 57%
  Population Normal (%): 92%
  Population Pyknosed Nuclei (%): 19%
  Population Tubulin-Different-Phenotype (%): 61%
  Total Cell Count: 181
[8]
  Population Apoptotic (%): 11%
  Population Fragmented Nuclei (%): 10%
  Population Healthy Nuclei (%): 77%
  Population Hoechst High Intensity Objects (%): 5%
  Population Membrane Permeable-Phenotype (%): 5%
  Population Mitochondria Different-Phenotype (%): 63%
  Population Mitotic Cells (%): 88%
  Population Normal (%): 94%
  Population Pyknosed Nuclei (%): 12%
  Population Tubulin-Different-Phenotype (%): 45%
  Total Cell Count: 67
[9]
  Population Apoptotic (%): 30%
  Population Fragmented Nuclei (%): 5%
  Population Healthy Nuclei (%): 85%
  Population Hoechst High Intensity Objects (%): 3%
  Population Membrane Permeable-Phenotype (%): 1%
  Population Mitochondria Different-Phenotype (%): 11%
  Population Mitotic Cells (%): 69%
  Population Normal (%): 96%
  Population Pyknosed Nuclei (%): 8%
  Population Tubulin-Different-Phenotype (%): 5%
  Total Cell Count: 192
[10]
  Population Apoptotic (%): 0%
  Population Fragmented Nuclei (%): 9%
  Population Healthy Nuclei (%): 84%
  Population Hoechst High Intensity Objects (%): 7%
  Population Membrane Permeable-Phenotype (%): 5%
  Population Mitochondria Different-Phenotype (%): 16%
  Population Mitotic Cells (%): 100%
  Population Normal (%): 92%
  Population Pyknosed Nuclei (%): 6%
  Population Tubulin-Different-Phenotype (%): 24%
  Total Cell Count: 45
[11]
  Population Apoptotic (%): 54%
  Population Fragmented Nuclei (%): 8%
  Population Healthy Nuclei (%): 72%
  Population Hoechst High Intensity Objects (%): 4%
  Population Membrane Permeable-Phenotype (%): 3%
  Population Mitochondria Different-Phenotype (%): 42%
  Population Mitotic Cells (%): 45%
  Population Normal (%): 95%
  Population Pyknosed Nuclei (%): 18%
  Population Tubulin-Different-Phenotype (%): 44%
  Total Cell Count: 299
[12]
  Population Apoptotic (%): 25%
  Population Fragmented Nuclei (%): 12%
  Population Healthy Nuclei (%): 71%
  Population Hoechst High Intensity Objects (%): 5%
  Population Membrane Permeable-Phenotype (%): 7%
  Population Mitochondria Different-Phenotype (%): 30%
  Population Mitotic Cells (%): 75%
  Population Normal (%): 94%
  Population Pyknosed Nuclei (%): 16%
  Population Tubulin-Different-Phenotype (%): 18%
  Total Cell Count: 95
